Measured values published in publication PMC3913000 (Nature chemical biology, 2013).
“Also recorded” adds a separate entry of the source.

Legend:
IgE^dansyl = experiment: Fluorescence quenching assay, hapten binding to IgE^dansyl; details: dansyl-IgE^dansyl versus NF-IgE^DNP
Procedure, shortened: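 Monovalent hapten titrated into 10 nM IgE in PBS. Binding read as quenching of IgE tryptophan fluorescence at 335 nm, which occurs only when hapten and IgE are in proximity (<10 nm). Monovalent binding constants were derived from the quenching. At least triplicate.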

RBL cells = experiment: Inhibition of allergen-induced RBL mast cell degranulation; assay type: cell-based, rat; details: equimolar IgE^DNP and IgE^dansyl; 500 nM HtTA [dansyl2NF2]
IgE = details: read-out: Kd for IgE (nucleotide-binding site ligand); cited from earlier work

With dansyl as the compound, how does the “difference in affinity between dansyl-IgE^dansyl and NF-IgE^DNP pairs” value (IgE^dansyl) read?
Its value is 760 fold.

Which results are given for `O=C(O)CCCc1c[nH]c2ccccc12` [IBA, indole-3-butyric acid]?
inhibition of HtTA [dansyl2NF2]-induced degranulation (RBL cells): did not inhibit degranulation; also recorded: no inhibition of mast cell degranulation was observed; Kd (IgE): 4.5 ± 0.6 µM
